# Laboratory results from paper PMC2574800 (Bioorganic & medicinal chemistry, 2008).
# Assays:
# [1] = tested on: Bovine brain tubulin (colchicine site); assay: Inhibition of [3H]colchicine binding to tubulin; conditions: tubulin 1 μM, colchicine 5 μM, tested compound 1 μM
# [2] = tested on: murine leukemia L1210 cells; assay: Cell growth inhibitory activity, L1210; assay type: cell-based; conditions: Mus musculus, L1210, 48 h, read-out: IC50 (proliferation) L1210
# Summary of the method: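 Murine leukaemia L1210 cells grown with varying concentrations of test compound at 37 °C for two days; cell number counted on a Coulter counter. IC50 is the concentration inhibiting cell proliferation by 50%, taken from dose–response curves. Mean ± SE of at least three independent experiments.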
# [3] = tested on: murine mammary carcinoma FM3A cells; assay: Cell growth inhibitory activity, FM3A; assay type: cell-based; conditions: Mus musculus, 48 h, read-out: IC50 (proliferation) FM3A
# [4] = tested on: L1210, FM3A, Molt/4 and CEM cells; assay: Cell growth inhibitory activity, range over the four cell lines; assay type: cell-based; conditions: for IC50: read-out: IC50-values range against the four cell lines
# Summary of the method: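 Cells incubated with test compound at 37 °C for two days (L1210, FM3A) or three days (Molt 4, CEM). Cell number counted with a Coulter counter. IC50 taken as the concentration giving 50% inhibition of proliferation, from dose–response curves. Mean ± SE of at least three independent experiments.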
# K562 cells = assay: Flow cytometric analysis of cell cycle distribution; assay type: cell-based, human; conditions: 24 h, compound at its 24 h IC50, propidium iodide
Compound,IC50 [2] [nM],Effect on cell cycle distribution (K562 cells),other results
"COc1ccc(/C=C\c2cc(OC)c(OC)c(OC)c2)cc1O [CA-4 (1), combretastatin A-4]",2.8 ± 1.1,,Colchicine binding % ± SD (inhibition of [3H]colchicine binding) [1]: 86 ± 3%
COc1ccc2c(N)c(C(=O)c3cc(OC)c(OC)c(OC)c3)[nH]c2c1 [Compound 3a],970 ± 24,,IC50 [3]: 1600 ± 30 nM
COc1ccc2c(N)c(C(=O)c3cc(OC)c(OC)c(OC)c3)n(C)c2c1 [Compound 4a],69 ± 37,,IC50 [3]: 97 ± 3 nM
"COc1cc(C(=O)c2oc3cccc(OC)c3c2N)cc(OC)c1OC [Compound 5b, (3-Amino-4-methoxybenzofuran-2-yl)(3,4,5-trimethoxyphenyl)methanone]",,,Fold less active than 5d in the four cell lines ([4]; antiproliferative activity relative to 5d): over 10 fold
"COc1ccc2c(N)c(C(=O)c3cc(OC)c(OC)c(OC)c3)oc2c1 [Compound 5d, (3-Amino-6-methoxybenzofuran-2-yl)(3,4,5-trimethoxyphenyl)methanone]",,accumulate in late S phase,IC50 [4]: 87 to 430 nM
"COc1ccc2c(N(C)C)c(C(=O)c3cc(OC)c(OC)c(OC)c3)oc2c1 [Compound 5i, (3-(Dimethylamino)-6-methoxybenzofuran-2-yl) (3,4,5-trimethoxyphenyl)methanone]",,accumulation of cells in G2-M,IC50 [4]: 48 to 75 nM
"COc1ccc2c(NC(=O)CCl)c(C(=O)c3cc(OC)c(OC)c(OC)c3)oc2c1 [Compound 5l, (3-chloroacetylamino-6-methoxybenzofuran-2-yl)(3,4,5-trimethoxyphenyl)methanone]",,accumulate in late S phase,
"COc1ccc2c(NC(=O)CI)c(C(=O)c3cc(OC)c(OC)c(OC)c3)oc2c1 [Compound 5n, (3-iodoacetylamino-6-methoxybenzofuran-2-yl)(3,4,5-trimethoxyphenyl)methanone]",,greatest percentage increase in the percentage of cells in apoptotic cells (subG0-G1 peak),
